Assay results taken from ChEMBL document CHEMBL4665651, “Design, synthesis, and biological evaluation of some novel 4-aminoquinazolines as Pan-PI3K inhibitors” (Bioorg Med Chem, 2019).

Assays:
A549 = test: Antiproliferative activity against human A549 cells assessed as reduction in cell viability incubated for 72 hrs by SRB assay; assay type: functional, cell-based; conditions: A549, 72 h
How it was run: (§1)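 Cell lines grown at 37 °C in 5% CO₂: A549 in RPMI1640, MCF-7 in DMEM, each with 10% FBS plus penicillin/streptomycin/amphotericin B. Cells exposed to a range of compound concentrations for 72 h, then TCA-fixed and SRB-stained. Growth inhibition = 100 − 100×(OD sample − OD day 0)/(OD negative control − OD day 0). IC50 from non-linear regression of percent growth against concentration.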

MCF7 = test: Antiproliferative activity against human MCF7 cells assessed as reduction in cell viability incubated for 72 hrs by SRB assay; assay type: functional, cell-based; conditions: MCF7, 72 h; how it was run: as §1
HCT-116 = test: Antiproliferative activity against human HCT-116 cells assessed as reduction in cell viability incubated for 72 hrs by SRB assay; assay type: functional, cell-based; conditions: HCT-116, 72 h
[1] = biological target: Epidermal growth factor receptor (Homo sapiens, UniProt P00533); test: Inhibition of EGFR (unknown origin) using FAM-labeled peptide as substrate incubated for 10 mins followed by substrate addition and measured after 1 hr by mobility shift assay
How it was run: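 Mobility shift assay in 50 mM HEPES pH 7.5, 10 mM MgCl₂, 2 mM DTT, 0.0015% Brij35. Compound in 10-point DMSO dilution, run in duplicate. Enzyme preincubated with compound 10 min at room temperature. FAM-labeled peptide and ATP then added and reaction run at 28 °C for 1 h. Stopped with EDTA buffer; conversion turned into percent inhibition and fitted to a Hill equation for IC50.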

Epidermal growth factor receptor, sequence (P00533 whole entry): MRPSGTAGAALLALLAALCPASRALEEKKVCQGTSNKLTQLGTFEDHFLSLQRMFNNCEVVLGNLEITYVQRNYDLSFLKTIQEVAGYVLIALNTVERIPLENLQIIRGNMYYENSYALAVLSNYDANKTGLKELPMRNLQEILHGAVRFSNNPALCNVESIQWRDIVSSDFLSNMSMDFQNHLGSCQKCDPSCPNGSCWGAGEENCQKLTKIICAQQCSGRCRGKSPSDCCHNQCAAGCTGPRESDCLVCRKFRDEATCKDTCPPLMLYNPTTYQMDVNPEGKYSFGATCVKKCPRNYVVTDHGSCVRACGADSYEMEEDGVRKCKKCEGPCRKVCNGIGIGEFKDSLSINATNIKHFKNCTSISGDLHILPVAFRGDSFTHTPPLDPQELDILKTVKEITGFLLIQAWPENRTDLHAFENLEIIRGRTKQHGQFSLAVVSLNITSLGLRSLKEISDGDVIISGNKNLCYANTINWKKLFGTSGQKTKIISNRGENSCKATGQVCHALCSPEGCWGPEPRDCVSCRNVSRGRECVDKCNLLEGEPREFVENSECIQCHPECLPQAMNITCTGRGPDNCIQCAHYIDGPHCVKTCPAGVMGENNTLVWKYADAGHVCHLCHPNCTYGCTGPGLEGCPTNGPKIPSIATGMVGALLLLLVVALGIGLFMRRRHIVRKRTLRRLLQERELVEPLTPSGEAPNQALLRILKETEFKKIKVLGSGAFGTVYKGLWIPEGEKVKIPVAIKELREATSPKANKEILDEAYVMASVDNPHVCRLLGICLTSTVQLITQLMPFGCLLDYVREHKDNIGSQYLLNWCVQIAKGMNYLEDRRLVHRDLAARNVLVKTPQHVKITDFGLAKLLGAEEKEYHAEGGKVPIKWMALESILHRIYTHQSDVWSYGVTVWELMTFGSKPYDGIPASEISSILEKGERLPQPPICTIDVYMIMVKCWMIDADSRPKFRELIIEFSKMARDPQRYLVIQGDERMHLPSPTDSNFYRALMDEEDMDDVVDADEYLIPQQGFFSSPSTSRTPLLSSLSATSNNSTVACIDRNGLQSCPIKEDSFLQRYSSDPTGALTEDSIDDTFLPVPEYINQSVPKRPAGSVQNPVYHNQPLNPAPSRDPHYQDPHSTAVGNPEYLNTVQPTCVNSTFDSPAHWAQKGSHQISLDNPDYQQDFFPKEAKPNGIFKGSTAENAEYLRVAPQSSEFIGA

Row | Structure (SMILES) | IC50 (A549) [µM] | IC50 (MCF7) [µM] | IC50 (HCT-116) [µM] | IC50 [1] [µM]
1 | CCCCS(=O)(=O)Nc1cc(-c2ccc3ncnc(Nc4ccc(OCCO)nc4)c3c2)cnc1OC | 13.3 | > 20 | > 20 | 
2 | COc1ncc(-c2ccc3ncnc(Nc4ccc(OCCO)nc4)c3c2)cc1NS(=O)(=O)c1ccc(F)cc1F | 4.12 | 4.3 | 2.34 | 
3 | COc1ncc(-c2ccc3ncnc(Nc4cnn(CC(=O)O)c4)c3c2)cc1NS(=O)(=O)c1ccc(F)cc1F | 5.2 | 0.7 | 1.54 | 
4 | COc1ncc(-c2ccc3ncnc(Nc4ccc(OCCO)nc4)c3c2)cc1NS(C)(=O)=O | 5.08 | 3.08 | 5.36 | 
5 | COc1ncc(-c2ccc3ncnc(Nc4cnn(CCCO)c4)c3c2)cc1NS(C)(=O)=O | 3.6 | 0.73 | 1.42 | 
6 | COC(=O)CCn1cc(Nc2ncnc3ccc(-c4cnc(OC)c(NS(=O)(=O)c5ccc(F)cc5F)c4)cc23)cn1 | 2.99 | 0.49 | 0.97 | 
7 | COc1ncc(-c2ccc3ncnc(Nc4ccc(OCCO)c(Cl)c4)c3c2)cc1NS(=O)(=O)c1ccc(F)cc1F | 5.98 | 3.74 | 7.32 | 
8 | COc1ncc(-c2ccc3ncnc(Nc4ccc(OCCO)cc4)c3c2)cc1NS(C)(=O)=O | 5.2 | 3.27 | 4.86 | 
9 | COC(=O)Cn1cc(Nc2ncnc3ccc(-c4cnc(OC)c(NS(=O)(=O)c5ccc(F)cc5F)c4)cc23)cn1 | 4.28 | 0.67 | 1.26 | 
10 | COc1ncc(-c2ccc3ncnc(Nc4ccc(OCCCO)nc4)c3c2)cc1NS(=O)(=O)c1ccc(F)cc1F | 9.36 | 6.12 | 3.68 | 
11 | COc1ncc(-c2ccc3ncnc(Nc4cnn(CCO)c4)c3c2)cc1NS(C)(=O)=O | 8.22 | 0.77 | 1.49 | 2.52
12 | COc1ncc(-c2ccc3ncnc(Nc4ccc(OCCO)c(F)c4)c3c2)cc1NS(=O)(=O)c1ccc(F)cc1F | 6.64 | 4.82 | 9.16 | 
13 | COc1ncc(-c2ccc3ncnc(Nc4cnn(CCCO)c4)c3c2)cc1NS(=O)(=O)c1ccc(F)cc1F | 4.83 | 1.31 | 0.48 | 
14 | COc1ncc(-c2ccc3ncnc(Nc4ccc(OCCO)cc4)c3c2)cc1NS(=O)(=O)c1ccc(F)cc1F | 2.69 | 1.65 | 1.06 | 
15 | COc1ncc(-c2ccc3nccc(-c4ccnnc4)c3c2)cc1NS(=O)(=O)c1ccc(F)cc1F [OMIPALISIB] | 0.86 | 0.03 | 0.14 | 
16 | COc1cc(Nc2ncnc3ccc(-c4cnc(OC)c(NS(=O)(=O)c5ccc(F)cc5F)c4)cc23)ccc1OCCO | 3.76 | 2.26 | 5.72 | 
17 | COc1ncc(-c2ccc3ncnc(Nc4cnn(CCC(=O)O)c4)c3c2)cc1NS(=O)(=O)c1ccc(F)cc1F | 3.84 | 0.56 | 1.29 | 
